In ChEMBL document CHEMBL1121802, “Imine analogues of tricyclic antidepressants” (1981) one finds ED50 data, which are given here for eleven molecules.

What all share (format): functional
Test [1] relates to Mus musculus. The test is described as follows: The effect on 24-hour mortality was measured in mice upon ip administration.
For test [2], the system named is Mus musculus. In words: The effect on ataxia was measured in mice upon ip administration.
Test [3] deals with Mus musculus. The test is described as follows: The effect on electroshock protection was measured in mice upon ip administration.
The test system of test [4] is Mus musculus. The test is described as follows: Antidepressant activity by determining the reversal of tetrabenazine-induced ptosis upon oral administration. The procedure, abridged: (§1)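 Mice given test drug orally; 30 min later challenged with tetrabenazine (methanesulfonate) 32 mg/kg ip in 0.05 M KCl pH 2.0. Scored 1 h after test drug for exploratory activity and ptosis; ptosis antagonism = lid closure <50% in both eyes exactly 2 s after placing mouse facing observer. ED50 calculated by Thompson method.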

Test [5] deals with Mus musculus. In words: Antidepressant activity by determining the decreased exploratory activity in mice upon oral administration. The gist of the method: as §1
Test [6] relates to Mus musculus. In words: The effect on excitement was measured in mice upon ip administration.
The subject of test [7] is Mus musculus. The test is described as follows: Effect on pupil dilation was measured in mice upon oral administration. The procedure, abridged:
(§2)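 Observed at 0.5, 2, 5 and 24 h for ataxia (abnormal gait/imprecise movement), pupil diameter (dissecting microscope, 20×, micrometer), excitement (spontaneous running/jumping) and electroshock protection (corneal electrodes at 2 and 5 h). ED50 by Thompson method.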

Test [8] deals with Mus musculus. In words: The effect on 24-hour mortality in mice following oral administration.
Test [9] deals with Mus musculus. In words: The effect on ataxia in mice following oral administration. The gist of the method:
as §2

Test [10] relates to Mus musculus. In words: The effect on electroshock protection in mice following oral administration. The gist of the method: as §2
Test [11] concerns Mus musculus. In words: The effect on excitement was measured in mice following oral administration. The procedure, abridged: as §2
Test [12] relates to Mus musculus. In words: Compound was tested for antidepressant activity by determining the decreased exploratory activity in mice upon oral administration; 34-158. The gist of the method: as §1
The test system of test [13] is Mus musculus. The test is described as follows: Compound was tested for antidepressant activity by determining the reversal of tetrabenazine-induced ptosis upon oral administration; 1.1-1.8.
Test [14] has as its system Mus musculus. In words: Compound was tested for antidepressant activity by determining the decreased exploratory activity in mice upon oral administration; 2.7-4.6.
In test [15] the test system is Mus musculus. In words: Compound was tested for antidepressant activity by determining the reversal of tetrabenazine-induced ptosis upon oral administration; 2.2-6.2. The procedure, abridged: as §1
Test [16] deals with Mus musculus. The test is described as follows: Compound was tested for antidepressant activity by determining the decreased exploratory activity in mice upon oral administration; 9.2-17. The procedure, abridged:
as §1

The test system of test [17] is Mus musculus. In words: Compound was tested for antidepressant activity by determining the reversal of tetrabenazine-induced ptosis upon oral administration; 3.0-12.0. The gist of the method: as §1
The subject of test [18] is Mus musculus. In words: Compound was tested for antidepressant activity by determining the decreased exploratory activity in mice upon oral administration. The gist of the method:
as §1

Test [19] concerns Mus musculus. In words: Compound was tested for antidepressant activity by determining the reversal of tetrabenazine-induced ptosis upon oral administration; 7-22. The gist of the method:
as §1

The subject of test [20] is Mus musculus. In words: Compound was tested for antidepressant activity by determining the decreased exploratory activity in mice upon oral administration; 12-32. The procedure, abridged:
as §1

Test [21] relates to Mus musculus. The test is described as follows: Compound was tested for antidepressant activity by determining the reversal of tetrabenazine-induced ptosis upon oral administration; 6-20. The gist of the method:
as §1

Test [22] relates to Mus musculus. The test is described as follows: Compound was tested for antidepressant activity by determining the decreased exploratory activity in mice upon oral administration; 8-58. The procedure, abridged: as §1
For test [23], the system named is Mus musculus. The test is described as follows: Compound was tested for antidepressant activity by determining the reversal of tetrabenazine-induced ptosis upon oral administration; 22-53. The gist of the method:
as §1

For test [24], the system named is Mus musculus. The test is described as follows: Compound was tested for antidepressant activity by determining the reversal of tetrabenazine-induced ptosis upon oral administration; 6-21. The procedure, abridged: as §1
For test [25], the system named is Mus musculus. In words: Compound was tested for antidepressant activity by determining the decreased exploratory activity in mice upon oral administration; 16-31. The gist of the method: as §1
In test [26] the test system is Mus musculus. The test is described as follows: Compound was tested for antidepressant activity by determining the reversal of tetrabenazine-induced ptosis upon oral administration; 0.8-2.6. The gist of the method:
as §1

Test [27] concerns Mus musculus. The test is described as follows: Compound was tested for antidepressant activity by determining the decreased exploratory activity in mice upon oral administration; 4.1-12. The procedure, abridged: as §1
In test [28] the test system is Mus musculus. In words: Compound was tested for antidepressant activity by determining the reversal of tetrabenazine-induced ptosis upon oral administration; 0.9-3.3. The procedure, abridged: as §1

Regarding `c1ccc2c(c1)CCc1ccccc1C2=NCCN1CCOCC1`, the 50% effective dose (ED50) (usually the midpoint of the dose-response relation) was 300 mg/kg in the test on Mus musculus [1]; 200 mg/kg with Mus musculus [2]; 300 mg/kg in the test on Mus musculus [3]; above 125 mg/kg in the test on Mus musculus [4]; above 125 mg/kg with Mus musculus [5]; above 324 mg/kg in the test on Mus musculus [6]. The 50% effective dose (ED50) in the test on Mus musculus [7] worked out at 100 mg/kg.
In the case of `CN(C)CCN=c1c2ccccc2oc2ccccc12`, the ED50 in the test on Mus musculus [8] was 300 mg/kg; in the test on Mus musculus [9], 60 mg/kg; with Mus musculus [4] it was above 125 mg/kg; in the test with Mus musculus [10] it was above 324 mg/kg; with Mus musculus [11] it was 60 mg/kg; with Mus musculus [7], above 324 mg/kg. In the test on Mus musculus [12], this molecule registered a median effective dose (ED50) of 73 mg/kg.
With `CN(C)CCC=C1c2ccccc2CCc2ccccc21` [AMITRIPTYLINE], the 50% effective dose (ED50) in the test on Mus musculus [8] was 190 mg/kg; with Mus musculus [9], 14 mg/kg; in the test with Mus musculus [13], 1.4 mg/kg; with Mus musculus [10] it was 43 mg/kg; in the test on Mus musculus [11], above 324 mg/kg; in the test with Mus musculus [7], 23 mg/kg. This molecule registered a median effective dose (ED50) in the test on Mus musculus [14] of 3.5 mg/kg.
Regarding `CN(C)CCN=C1c2ccccc2C2C(c3ccccc31)C2(F)F` (configuration not stated), the ED50 is above 324 mg/kg in the test on Mus musculus [8]; 60 mg/kg in the test on Mus musculus [9]; 3.7 mg/kg in the test on Mus musculus [15]; 12.5 mg/kg in the test with Mus musculus [16]; 200 mg/kg in the test with Mus musculus [10]; above 324 mg/kg in the test with Mus musculus [11]. The same molecule displayed a 50% effective dose (ED50) in the test with Mus musculus [7] of 200 mg/kg.
As to `CN(C)CC/N=C1\c2ccccc2COc2ccccc21`, the ED50 with Mus musculus [8] is 200 mg/kg; in the test on Mus musculus [9] it was 36 mg/kg; in the test on Mus musculus [17], 6 mg/kg; with Mus musculus [18], 33 mg/kg; in the test with Mus musculus [10], 60 mg/kg; with Mus musculus [11], above 324 mg/kg. Further, it took a dose of 20 mg/kg to reach the 50% effect level in the test with Mus musculus [7] (ED50).
Regarding `CN(C)CC/N=C1\c2ccccc2CNc2ccccc21`, the 50% effective dose (ED50) was 300 mg/kg in the test on Mus musculus [8]; 36 mg/kg with Mus musculus [9]; 12 mg/kg in the test with Mus musculus [19]; 20 mg/kg in the test with Mus musculus [20]; above 324 mg/kg in the test with Mus musculus [10]; above 324 mg/kg with Mus musculus [11]. Besides, it took a dose of 36 mg/kg to reach the 50% effect level in the test with Mus musculus [7] (ED50).
For the molecule `CN(C)CCN=c1c2ccccc2sc2ccccc12`, the 50% effective dose (ED50) is 300 mg/kg in the test on Mus musculus [8]; 60 mg/kg with Mus musculus [9]; 11 mg/kg with Mus musculus [21]; 22 mg/kg in the test on Mus musculus [22]; above 324 mg/kg with Mus musculus [10]; above 324 mg/kg in the test on Mus musculus [11]. For the same molecule, the ED50 in the test with Mus musculus [7] was 36 mg/kg.
Consider `c1ccc2c(c1)C(=NCCN1CCCCC1)c1ccccc1C1CC21` (configuration not stated), for which the ED50 was 200 mg/kg with Mus musculus [8]; 12 mg/kg in the test on Mus musculus [9]; 34 mg/kg in the test on Mus musculus [23]; above 125 mg/kg in the test on Mus musculus [5]; above 324 mg/kg in the test with Mus musculus [10]; above 324 mg/kg in the test with Mus musculus [11]. The median effective dose (ED50) with Mus musculus [7] is above 324 mg/kg.
Turning to `CN(C)CC/N=C1\c2ccccc2CN(C)c2ccccc21`, the median effective dose (ED50) in the test with Mus musculus [8] is 60 mg/kg; in the test with Mus musculus [9], 60 mg/kg; in the test on Mus musculus [24], 11 mg/kg; with Mus musculus [10], 200 mg/kg; in the test with Mus musculus [11] it was above 324 mg/kg; in the test with Mus musculus [7] it was 60 mg/kg. The ED50 in the test with Mus musculus [25] is 22 mg/kg.
With `CCN(CC)CCN=C1c2ccccc2C2CC2c2ccccc21` (configuration not stated), the ED50 in the test on Mus musculus [8] is 200 mg/kg; with Mus musculus [9], 36 mg/kg; with Mus musculus [26], 1.4 mg/kg; in the test with Mus musculus [10], 100 mg/kg; in the test with Mus musculus [11], above 324 mg/kg; in the test with Mus musculus [7], 36 mg/kg. In the test with Mus musculus [27], the 50% effective dose (ED50) came out at 6.9 mg/kg.
On to `CN(C)CCCN=C1c2ccccc2C2CC2c2ccccc21` (configuration not stated), for which the median effective dose (ED50) in the test on Mus musculus [8] was 200 mg/kg; in the test with Mus musculus [9], 12 mg/kg; with Mus musculus [28], 1.7 mg/kg; in the test on Mus musculus [5], above 81 mg/kg; in the test on Mus musculus [10], above 324 mg/kg; in the test on Mus musculus [11], above 324 mg/kg. The molecule further returned an ED50 in the test on Mus musculus [7] of 12 mg/kg.
